Assay results from ChEMBL document CHEMBL4152228, “Structural-based design, synthesis, and antitumor activity of novel alloxazine analogues with potential selective kinase inhibition” (Eur J Med Chem, 2018).

Tests used:
MCF7 [1] = test: Induction of apoptosis in human MCF7 cells assessed as necrotic cells at 1 uM after 72 hrs by annexin V-FITC/propidium iodide staining-based flow cytometric method (reference value: 12.6%); assay type: functional
MCF7 [2] = test: Induction of apoptosis in human MCF7 cells assessed as early apoptotic cells at 5 uM after 72 hrs by annexin V-FITC/propidium iodide staining-based flow cytometric method (reference value: 9%); assay type: functional
MCF7 [3] = test: Induction of apoptosis in human MCF7 cells assessed as viable cells at 10 uM after 72 hrs by annexin V-FITC/propidium iodide staining-based flow cytometric method (reference value: 76%); assay type: functional; conditions: MCF7, 72 h, read-out: Activity
MCF7 [4] = test: Induction of apoptosis in human MCF7 cells assessed as necrotic cells at 5 uM after 72 hrs by annexin V-FITC/propidium iodide staining-based flow cytometric method (reference value: 12.6%); assay type: functional
K562 = test: Antiproliferative activity against human K562 cells after 72 hrs by MTT assay; assay type: functional, cell-based; conditions: K562, 72 h
MCF7 [5] = test: Induction of apoptosis in human MCF7 cells assessed as early apoptotic cells at 1 uM after 72 hrs by annexin V-FITC/propidium iodide staining-based flow cytometric method (reference value: 9%); assay type: functional
MCF7 [6] = test: Induction of apoptosis in human MCF7 cells assessed as late apoptotic cells at 1 uM after 72 hrs by annexin V-FITC/propidium iodide staining-based flow cytometric method (reference value: 2.6%); assay type: functional
HCT-116 = test: Antiproliferative activity against human HCT116 cells after 72 hrs by MTT assay; assay type: functional, cell-based; conditions: HCT-116, 72 h
In short: (§1)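 MTT viability assay. Cells grown in RPMI-1640 with 10% heat-inactivated FBS, L-glutamine and 1% penicillin/streptomycin, used within 20 passages. Seeded at 5×10^3 cells/well, left overnight at 37 °C, then exposed to final concentrations of 0.005–50 µM (0.1% DMSO) for up to 72 h. MTT added for 3 h, formazan dissolved in DMSO, absorbance read at 550 nm. IC50 derived relative to untreated controls.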

MCF7 [7] = test: Induction of apoptosis in human MCF7 cells assessed as late apoptotic cells at 5 uM after 72 hrs by annexin V-FITC/propidium iodide staining-based flow cytometric method (reference value: 2.6%); assay type: functional
MCF7 [8] = test: Ratio of increase in late apoptotic cells to early apoptotic cells in human MCF7 cells at 10 uM after 72 hrs by annexin V-FITC/propidium iodide staining-based flow cytometric method; assay type: functional
MCF7 [9] = test: Antiproliferative activity against human MCF7 cells after 72 hrs by MTT assay; assay type: functional, cell-based; conditions: MCF7, 72 h; in short: as §1
MCF7 [10] = test: Induction of apoptosis in human MCF7 cells assessed as late apoptotic cells at 10 uM after 72 hrs by annexin V-FITC/propidium iodide staining-based flow cytometric method (reference value: 2.6%); assay type: functional
[11] = Antiproliferative activity against human WM793B cells after 72 hrs by MTT assay; assay type: functional, cell-based; in short: as §1
MCF7 [12] = test: Induction of apoptosis in human MCF7 cells assessed as viable cells at 1 uM after 72 hrs by annexin V-FITC/propidium iodide staining-based flow cytometric method (reference value: 76%); assay type: functional; conditions: MCF7, 72 h, read-out: Activity
MCF7 [13] = test: Induction of apoptosis in human MCF7 cells assessed as early apoptotic cells at 10 uM after 72 hrs by annexin V-FITC/propidium iodide staining-based flow cytometric method (reference value: 9%); assay type: functional
MCF7 [14] = test: Induction of apoptosis in human MCF7 cells assessed as necrotic cells at 10 uM after 72 hrs by annexin V-FITC/propidium iodide staining-based flow cytometric method (reference value: 12.6%); assay type: functional
MCF7 [15] = test: Induction of apoptosis in human MCF7 cells assessed as increase of early apoptotic cells after 72 hrs by annexin V-FITC/propidium iodide staining-based flow cytometric method; assay type: functional, cell-based
In short: (§2)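 MCF-7 cells treated 72 h at final 1, 5, 10 µM, then annexin V-FITC/PI stained in pH 7.4 HEPES binding buffer and analysed by flow cytometry. Early or late apoptotic cell fraction expressed as percent change versus vehicle control: (sample − control)/control × 100. Triplicates.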

MCF7 [16] = test: Induction of apoptosis in human MCF7 cells assessed as increase of early apoptotic cells at 1 to 10 uM after 72 hrs by annexin V-FITC/propidium iodide staining-based flow cytometric method relative to control; assay type: functional; in short: as §2
A2780 = test: Antiproliferative activity against human A2780 cells after 72 hrs by MTT assay; assay type: functional, cell-based; conditions: A2780, 72 h; in short: as §1
MCF7 [17] = test: Induction of apoptosis in human MCF7 cells assessed as viable cells at 5 uM after 72 hrs by annexin V-FITC/propidium iodide staining-based flow cytometric method (reference value: 76%); assay type: functional; conditions: MCF7, 72 h, read-out: Activity
[18] = biological target: Casein kinase I isoform alpha (Homo sapiens) (UniProt P48729); test: Inhibition of CK1alpha1 (unknown origin) at 10 uM by [33P]-ATP radiometric assay
In short: (§3)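 Radiometric kinase profiling: purified recombinant kinase (~10–50 nM final) with substrate, assay buffer and compound at 10 µM (control 10% DMSO). Started with 33P-ATP (50 µM stock, 0.8 µCi), run 30 min at ambient temperature, then spotted onto P81 phosphocellulose and washed in 1% phosphoric acid. Scintillation counted, no-substrate blank subtracted, single measurement, result given as % change versus control.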

[19] = biological target: Hepatocyte growth factor receptor (Homo sapiens) (UniProt P08581); test: Inhibition of MET (unknown origin) at 10 uM by [33P]-ATP radiometric assay; in short: as §3
[20] = biological target: Receptor tyrosine-protein kinase erbB-2 (Homo sapiens) (UniProt P04626); test: Inhibition of HER2 (unknown origin) at 10 uM by [33P]-ATP radiometric assay; in short: as §3
[21] = biological target: Cyclin-dependent kinase 16 (Homo sapiens) (UniProt Q00536); test: Inhibition of CDK16 (unknown origin) at 10 uM by [33P]-ATP radiometric assay; in short: as §3
[22] = biological target: Mitogen-activated protein kinase 8 (Homo sapiens) (UniProt P45983); test: Inhibition of JNK1 (unknown origin) at 10 uM by [33P]-ATP radiometric assay; in short: as §3
[23] = biological target: Cyclin-dependent kinase 1/Cyclin A1 (Homo sapiens) (UniProt P06493+P78396); test: Inhibition of CDK1/cyclin A1 (unknown origin) at 10 uM by [33P]-ATP radiometric assay; assay type: protein-complex assay; in short: as §3
[24] = biological target: Epidermal growth factor receptor (Homo sapiens) (UniProt P00533); test: Inhibition of EGFR (unknown origin) at 10 uM by [33P]-ATP radiometric assay; in short: as §3
[25] = biological target: Calcium/calmodulin-dependent protein kinase type 1 (Homo sapiens) (UniProt Q14012); test: Inhibition of CAMK1 (unknown origin) at 10 uM by [33P]-ATP radiometric assay; in short: as §3
[26] = biological target: Mast/stem cell growth factor receptor Kit (Homo sapiens) (UniProt P10721); test: Inhibition of c-KIT (unknown origin) at 10 uM by [33P]-ATP radiometric assay
In short: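 Radiometric kinase profiling: purified recombinant kinase (~10–50 nM final) with substrate, assay buffer and compound at 10 µM (control 10% DMSO). Started with 33P-ATP (50 µM stock, 0.8 µCi), run 30 min at ambient temperature, then spotted onto P81 phosphocellulose and washed in 1% phosphoric acid.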

[27] = biological target: Calcium/calmodulin-dependent protein kinase type II subunit alpha (Homo sapiens) (UniProt Q9UQM7); test: Inhibition of CAMK2-alpha (unknown origin) at 10 uM by [33P]-ATP radiometric assay; in short: as §3
[28] = biological target: Protein kinase C beta type (Homo sapiens) (UniProt P05771); test: Inhibition of PCK-beta2 (unknown origin) at 10 uM by [33P]-ATP radiometric assay; in short: as §3
[29] = biological target: Fibroblast growth factor receptor 1 (Homo sapiens) (UniProt P11362); test: Inhibition of FGFR1 (unknown origin) at 10 uM by [33P]-ATP radiometric assay; in short: as §3
[30] = biological target: Mitogen-activated protein kinase 3 (Homo sapiens) (UniProt P27361); test: Inhibition of ERK1 (unknown origin) at 10 uM by [33P]-ATP radiometric assay; in short: as §3
MCF7 [31] = test: Induction of apoptosis in human MCF7 cells assessed as increase of late apoptotic cells at 10 uM after 72 hrs by annexin V-FITC/propidium iodide staining-based flow cytometric method relative to control; assay type: functional; in short: as §2
MCF7 [32] = test: Induction of apoptosis in human MCF7 cells assessed as increase of early apoptotic cells at 1 uM after 72 hrs by annexin V-FITC/propidium iodide staining-based flow cytometric method relative to control; assay type: functional

Sequence of Hepatocyte growth factor receptor (Homo sapiens) (P08581 whole entry): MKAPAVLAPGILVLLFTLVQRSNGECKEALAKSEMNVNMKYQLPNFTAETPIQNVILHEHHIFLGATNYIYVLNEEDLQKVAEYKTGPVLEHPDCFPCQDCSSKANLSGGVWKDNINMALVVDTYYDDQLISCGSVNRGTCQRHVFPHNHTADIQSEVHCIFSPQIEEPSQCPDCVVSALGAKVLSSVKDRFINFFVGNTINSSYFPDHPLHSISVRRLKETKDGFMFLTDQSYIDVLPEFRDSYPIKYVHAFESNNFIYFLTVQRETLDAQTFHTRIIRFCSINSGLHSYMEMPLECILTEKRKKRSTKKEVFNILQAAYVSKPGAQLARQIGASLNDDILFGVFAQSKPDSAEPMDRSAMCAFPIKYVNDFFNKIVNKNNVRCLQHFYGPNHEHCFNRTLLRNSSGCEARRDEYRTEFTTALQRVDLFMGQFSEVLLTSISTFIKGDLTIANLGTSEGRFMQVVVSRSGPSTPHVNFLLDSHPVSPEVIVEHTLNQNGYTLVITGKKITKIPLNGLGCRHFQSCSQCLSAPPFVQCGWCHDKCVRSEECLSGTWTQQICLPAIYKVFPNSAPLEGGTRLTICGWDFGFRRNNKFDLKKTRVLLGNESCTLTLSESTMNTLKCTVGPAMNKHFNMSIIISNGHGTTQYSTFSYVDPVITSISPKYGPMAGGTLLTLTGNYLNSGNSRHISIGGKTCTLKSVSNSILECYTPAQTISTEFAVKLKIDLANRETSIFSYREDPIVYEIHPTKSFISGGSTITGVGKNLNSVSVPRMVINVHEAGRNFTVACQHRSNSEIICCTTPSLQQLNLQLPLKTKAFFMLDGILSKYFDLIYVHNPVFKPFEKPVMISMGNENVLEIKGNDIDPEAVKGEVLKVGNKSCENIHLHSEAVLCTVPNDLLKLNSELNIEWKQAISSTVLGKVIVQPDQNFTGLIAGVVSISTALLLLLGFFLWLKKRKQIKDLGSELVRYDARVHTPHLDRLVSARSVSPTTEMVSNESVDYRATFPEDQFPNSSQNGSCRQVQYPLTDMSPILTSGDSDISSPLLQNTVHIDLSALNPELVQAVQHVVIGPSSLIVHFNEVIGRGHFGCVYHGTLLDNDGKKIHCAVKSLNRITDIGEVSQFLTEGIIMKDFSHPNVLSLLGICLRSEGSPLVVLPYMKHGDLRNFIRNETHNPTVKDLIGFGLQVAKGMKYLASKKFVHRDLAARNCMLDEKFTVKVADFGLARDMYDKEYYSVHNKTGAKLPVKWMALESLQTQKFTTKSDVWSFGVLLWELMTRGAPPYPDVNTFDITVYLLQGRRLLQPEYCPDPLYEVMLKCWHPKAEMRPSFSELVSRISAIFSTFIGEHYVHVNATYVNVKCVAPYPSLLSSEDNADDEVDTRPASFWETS
Sequence of Mitogen-activated protein kinase 8 (Homo sapiens) (P45983 whole entry): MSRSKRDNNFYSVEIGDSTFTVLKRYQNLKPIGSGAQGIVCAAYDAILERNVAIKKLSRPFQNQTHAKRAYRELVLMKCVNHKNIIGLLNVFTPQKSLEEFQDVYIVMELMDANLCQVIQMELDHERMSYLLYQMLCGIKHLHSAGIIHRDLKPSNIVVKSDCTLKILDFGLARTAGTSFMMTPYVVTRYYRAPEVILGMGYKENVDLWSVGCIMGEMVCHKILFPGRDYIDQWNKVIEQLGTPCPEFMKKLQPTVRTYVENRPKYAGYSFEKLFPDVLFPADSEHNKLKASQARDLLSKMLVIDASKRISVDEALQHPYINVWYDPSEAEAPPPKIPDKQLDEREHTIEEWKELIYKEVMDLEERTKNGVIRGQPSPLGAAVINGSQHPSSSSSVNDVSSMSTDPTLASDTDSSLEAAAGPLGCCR
Sequence of Casein kinase I isoform alpha (Homo sapiens) (P48729 2-337 limits assumed): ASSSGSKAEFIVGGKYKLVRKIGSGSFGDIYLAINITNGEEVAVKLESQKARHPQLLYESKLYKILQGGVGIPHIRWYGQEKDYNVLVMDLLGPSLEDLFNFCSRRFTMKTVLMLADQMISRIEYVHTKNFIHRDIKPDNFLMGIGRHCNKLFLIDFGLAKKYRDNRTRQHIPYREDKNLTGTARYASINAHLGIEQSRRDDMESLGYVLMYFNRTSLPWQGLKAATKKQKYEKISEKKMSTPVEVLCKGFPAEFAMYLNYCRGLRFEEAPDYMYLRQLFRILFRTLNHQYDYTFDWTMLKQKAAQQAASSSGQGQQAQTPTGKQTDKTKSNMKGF
Sequence of Cyclin-dependent kinase 1/Cyclin A1 (Homo sapiens) (P06493 whole entry, looked up): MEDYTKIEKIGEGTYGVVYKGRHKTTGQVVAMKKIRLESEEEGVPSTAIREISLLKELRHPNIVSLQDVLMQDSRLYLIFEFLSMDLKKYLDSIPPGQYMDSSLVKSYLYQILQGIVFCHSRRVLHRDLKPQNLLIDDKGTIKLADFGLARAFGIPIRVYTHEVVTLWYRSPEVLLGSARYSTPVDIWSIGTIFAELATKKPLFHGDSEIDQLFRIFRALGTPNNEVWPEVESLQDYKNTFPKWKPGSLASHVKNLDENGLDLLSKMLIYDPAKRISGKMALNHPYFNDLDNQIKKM
Sequence of Cyclin-dependent kinase 1/Cyclin A1 (Homo sapiens) (P78396 whole entry, looked up): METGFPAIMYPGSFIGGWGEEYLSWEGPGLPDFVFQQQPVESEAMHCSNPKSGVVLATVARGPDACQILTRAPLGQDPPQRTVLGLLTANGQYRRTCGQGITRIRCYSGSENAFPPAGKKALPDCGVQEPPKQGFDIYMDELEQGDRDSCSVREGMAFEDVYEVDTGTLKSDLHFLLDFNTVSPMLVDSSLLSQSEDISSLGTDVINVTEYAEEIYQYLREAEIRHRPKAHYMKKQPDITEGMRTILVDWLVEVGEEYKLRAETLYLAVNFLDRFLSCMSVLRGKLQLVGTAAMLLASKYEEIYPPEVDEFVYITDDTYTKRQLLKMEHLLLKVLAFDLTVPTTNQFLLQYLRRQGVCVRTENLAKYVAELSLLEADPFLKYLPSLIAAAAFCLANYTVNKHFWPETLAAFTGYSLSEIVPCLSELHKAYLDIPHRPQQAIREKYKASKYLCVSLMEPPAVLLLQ
Sequence of Fibroblast growth factor receptor 1 (Homo sapiens) (P11362 22-822 limits assumed): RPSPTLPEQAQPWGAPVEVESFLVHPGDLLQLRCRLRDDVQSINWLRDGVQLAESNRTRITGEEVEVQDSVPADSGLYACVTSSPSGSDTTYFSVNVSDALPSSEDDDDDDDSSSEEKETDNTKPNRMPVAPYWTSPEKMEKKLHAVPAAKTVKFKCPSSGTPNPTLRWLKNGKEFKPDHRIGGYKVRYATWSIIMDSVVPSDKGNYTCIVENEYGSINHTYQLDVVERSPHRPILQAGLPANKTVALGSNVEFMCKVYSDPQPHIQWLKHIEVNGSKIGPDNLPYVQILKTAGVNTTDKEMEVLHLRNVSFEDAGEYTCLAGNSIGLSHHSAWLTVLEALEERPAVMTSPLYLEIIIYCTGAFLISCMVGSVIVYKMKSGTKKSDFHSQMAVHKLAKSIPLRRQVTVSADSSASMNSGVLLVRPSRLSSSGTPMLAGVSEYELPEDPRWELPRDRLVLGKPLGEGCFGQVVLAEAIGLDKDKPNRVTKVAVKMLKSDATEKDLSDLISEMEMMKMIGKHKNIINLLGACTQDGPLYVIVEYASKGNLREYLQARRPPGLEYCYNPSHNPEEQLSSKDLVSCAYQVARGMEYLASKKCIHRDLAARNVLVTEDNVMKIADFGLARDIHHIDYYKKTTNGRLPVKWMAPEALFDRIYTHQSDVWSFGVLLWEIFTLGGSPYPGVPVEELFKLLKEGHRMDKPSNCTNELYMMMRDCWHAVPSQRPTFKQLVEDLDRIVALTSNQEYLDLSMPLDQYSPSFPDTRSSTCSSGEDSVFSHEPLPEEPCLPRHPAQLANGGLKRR
Sequence of Mitogen-activated protein kinase 3 (Homo sapiens) (P27361 whole entry): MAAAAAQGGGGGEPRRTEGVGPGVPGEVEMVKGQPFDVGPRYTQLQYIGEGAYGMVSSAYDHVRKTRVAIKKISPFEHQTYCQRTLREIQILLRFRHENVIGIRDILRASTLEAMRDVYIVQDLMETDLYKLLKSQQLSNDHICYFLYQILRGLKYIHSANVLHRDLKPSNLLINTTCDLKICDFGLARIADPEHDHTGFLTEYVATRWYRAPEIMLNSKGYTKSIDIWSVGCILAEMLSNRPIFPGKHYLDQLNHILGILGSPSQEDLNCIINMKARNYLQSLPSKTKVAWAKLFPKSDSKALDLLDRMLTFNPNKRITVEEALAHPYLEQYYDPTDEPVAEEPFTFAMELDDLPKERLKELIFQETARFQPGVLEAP
Sequence of Protein kinase C beta type (Homo sapiens) (P05771 2-671 limits assumed): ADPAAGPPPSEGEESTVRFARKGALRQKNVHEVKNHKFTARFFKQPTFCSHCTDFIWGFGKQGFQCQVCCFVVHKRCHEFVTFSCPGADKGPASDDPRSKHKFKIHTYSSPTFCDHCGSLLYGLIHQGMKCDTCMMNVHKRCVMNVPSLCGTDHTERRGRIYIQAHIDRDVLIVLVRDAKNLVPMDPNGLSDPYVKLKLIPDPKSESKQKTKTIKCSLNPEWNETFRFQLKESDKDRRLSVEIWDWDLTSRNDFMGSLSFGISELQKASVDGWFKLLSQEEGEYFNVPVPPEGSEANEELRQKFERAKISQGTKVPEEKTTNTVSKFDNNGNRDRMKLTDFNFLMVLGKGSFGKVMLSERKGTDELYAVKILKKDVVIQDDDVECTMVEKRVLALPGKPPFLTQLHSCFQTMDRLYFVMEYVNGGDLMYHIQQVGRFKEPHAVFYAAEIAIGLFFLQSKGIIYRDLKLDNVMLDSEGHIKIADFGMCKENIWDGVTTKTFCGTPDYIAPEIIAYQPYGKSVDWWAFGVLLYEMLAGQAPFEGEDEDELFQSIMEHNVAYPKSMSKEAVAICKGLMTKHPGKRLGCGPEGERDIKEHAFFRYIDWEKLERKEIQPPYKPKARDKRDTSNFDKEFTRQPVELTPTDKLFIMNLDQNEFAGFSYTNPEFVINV

Structure (SMILES)	Activity (MCF7 [1])	Activity (MCF7 [2])	viability at 10 µM (MCF7 [3])	Activity (MCF7 [4])	IC50 (K562)	Activity (MCF7 [5])	Activity (MCF7 [6])	IC50 (HCT-116)	Activity (MCF7 [7])	IC50 (MCF7 [9])	Activity (MCF7 [10])	IC50 [11]	viability at 1 µM (MCF7 [12])	Activity (MCF7 [13])	Activity (MCF7 [14])	IC50 (A2780)	viability at 5 µM (MCF7 [17])	further results
O=c1[nH]c(NCc2ccc(CN3CCOCC3)cc2)nc2nc3ccc(Cl)cc3nc12	2.9%	14%	58%	4%	> 50 µM	11.2%	3.2%	310 nM	7.8%	200 nM	16.4%	40.1 µM	82.6%	19.3%	6.3%	190 nM	74.1%	Ratio (MCF7 [8]): 7; Activity (MCF7 [15]): Dose-dependent effect; fold change (FC) (MCF7 [16]): 2
O=c1[nH]c(NCc2ccc(CN3CCCCC3)cc2)nc2nc3ccccc3cc12	–	–	–	–	9.97 µM	–	–	13000 nM	–	11600 nM	–	39 µM	–	–	–	10100 nM	–	inhibition [18]: -6%; inhibition [19]: 0%; inhibition [20]: 33%; inhibition [21]: -5%; inhibition [22]: -7%; inhibition [23]: 18%; inhibition [24]: -3%; inhibition [25]: 5%; inhibition [26]: 32%; inhibition [27]: 1%; inhibition [28]: 4%; inhibition [29]: -4%; inhibition [30]: -1%
CC(Nc1nc2nc3ccccc3nc2c(=O)[nH]1)c1ccccc1 (configuration not stated)	4%	14.1%	45.8%	5.1%	> 50 µM	22.1%	10.5%	140 nM	9.7%	160 nM	32%	> 50 µM	63.4%	14.4%	7.9%	340 nM	71.2%	fold change (FC) (MCF7 [31]): 13; fold change (FC) (MCF7 [32]): >2
